Most compounds without a hit are left out; they make up all but 2.2% or so of the library.
FLuc stim CS: FLuc activators, initial screening, artefact control for FLuc-dependent activation tests, biochemical, ATPlite luminescence | Luciferin 4-monooxygenase (Photinus pyralis), P08659 | ATPlite luciferase biochemical, 10 min; 0 = ATP-free wells, 1 = DMSO control | activation factor at 10 µM | 200,000 tested, under 10 active;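 active = luciferase activation factor, scaled between plate controls, of at least 2 with compound at 10 µM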
Target sequence (P08659 whole entry, looked up): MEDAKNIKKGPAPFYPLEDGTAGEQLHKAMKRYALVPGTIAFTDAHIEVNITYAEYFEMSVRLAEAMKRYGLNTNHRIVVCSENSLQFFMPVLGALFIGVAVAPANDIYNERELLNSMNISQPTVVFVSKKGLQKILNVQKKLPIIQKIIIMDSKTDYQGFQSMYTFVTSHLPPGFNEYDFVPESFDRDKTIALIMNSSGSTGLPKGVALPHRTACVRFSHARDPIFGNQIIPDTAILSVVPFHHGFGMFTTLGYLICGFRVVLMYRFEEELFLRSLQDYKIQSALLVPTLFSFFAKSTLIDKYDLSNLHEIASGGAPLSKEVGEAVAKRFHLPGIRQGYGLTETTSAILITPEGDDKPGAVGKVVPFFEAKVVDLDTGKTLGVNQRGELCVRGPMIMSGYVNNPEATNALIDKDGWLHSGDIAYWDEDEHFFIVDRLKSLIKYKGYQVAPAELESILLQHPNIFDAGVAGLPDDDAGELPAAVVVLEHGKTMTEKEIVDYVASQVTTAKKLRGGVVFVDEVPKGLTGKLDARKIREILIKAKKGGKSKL
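System: Luciferase/luciferin detection reagent, cell-free biochemical luciferase assay | Medium: PBS buffer for ATP | Dosing: Test compounds dosed from 2 mM stocks in 100% DMSO | Timing: 10 min at ambient temperature | Signal: Luminescence measurement of luciferase light output | Evaluation: Luciferase activation, seen as luminescence increase over controls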
Wee1 stabilizer: Wee1 degradation inhibitors, primary screen, cell-based, HeLa, Wee1K328M-luciferase, luminescence. HeLa Luc-Wee1K328M stability; 100% = proteasome inhibitor MG132 effect. Wee1-like protein kinase (Homo sapiens), P30291. AID 1321, 2008. 220,000 compounds, 1.2% hits. reporter increase, % at 5 µM;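 active = activation above the mean of all tested compounds plus 3 SD, set per screening run, cut at about 8.8% in these data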;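 also: cells exposed to compound for 20 h before luminescence read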
TRAIL sens C8: viability loss with TRAIL in NB7+C8 cells, primary screen, TRAIL sensitizer project, cell-based, ATPlite luminescence | inhibition (viability loss, TRAIL sensitization), % at 10 µM | 360,000 compounds, 1% hits;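 active = compounds causing at least 50% loss of cell viability in the single-dose screen, relative to plate controls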
PPC-1+TRAIL kill: compounds killing PPC-1 cancer cells with TRAIL present, primary screen, TRAIL potentiator project, ATPLite luminescence, uHTS; cell killing (% activity), % at 4 µM or 5 µM; PPC-1 cells + TRAIL, ATPLite viability luminescence; 220,000 compounds, 0.41% hits;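 active = cell killing above 50% in the first pass at 4 µM, then a duplicate retest at 5 µM averaging 50% or more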
PKD1 inh: inhibitors of human PKD1 kinase, biochemical, fluorescence polarization; Serine/threonine-protein kinase D1 (Homo sapiens), Q15139; PKD1 kinase fluorescence polarization assay; inhibition, % (test concentration not listed); 200,000 compounds, 0.056% hits; AID 797, 2007; in the data active = inhibition above about 50%
FLuc inh counter: firefly luciferase enzyme inhibitors, primary screen, artefact control for luciferase-based inhibitor screens, biochemical, luminescence, ATPLite; 10 min; inhibition, % at 10 µM; 200,000 compounds, 1.5% hits;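 active = inhibition above about 50% when tested at 10 µM, limit read from the data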
PPC1 cytotox: cytotoxicity in PPC-1 cells, confirmation, cytotoxicity control for TRAIL apoptosis potentiator project, cell-based, ATP content luminescence; shares compounds with PPC-1+TRAIL kill; PPC-1 viability, ATPlite luminescence, overnight; cytotoxicity, % at 5 µM; 1,200 compounds, 50% hits;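 active = reconfirmed compounds whose average cytotoxicity reaches 50% or more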
Each line names hits and unclear results; the compound was inactive in the other large screens (follow-up assays come after a bar, where shown).

CCCCNC(=O)COC(=O)c1cc(C)oc1C	none
C/C(=N\N1C(=O)c2ccccc2NC1c1ccco1)c1ccccc1O (stereo not given)	TRAIL sens C8 76 | PPC1 cytotox 50
O=C(NC1=NCCS1)c1cc2ccccc2o1	TRAIL sens C8 58, PPC-1+TRAIL kill 58, FLuc inh counter 86 | PPC1 cytotox 51
C=CCCC(=O)N1CCC(n2nccc2NC(=O)c2ccccc2C)CC1	none (no result: FLuc stim CS, Wee1 stabilizer, PPC-1+TRAIL kill, PKD1 inh, FLuc inh counter)
Cc1ccc(C(=O)Nc2ccc3c(c2)CCC3)cc1	TRAIL sens C8 79, PPC-1+TRAIL kill 52, FLuc inh counter 90 | PPC1 cytotox 53
Cc1cnc(NC(=O)COc2ccccc2Cl)s1	TRAIL sens C8 77.4, PPC-1+TRAIL kill 60.0, FLuc inh counter 91.4 | PPC1 cytotox 58.8
CC1(C)NC(C(=O)O)Cc2c1[nH]c1ccccc21 (stereo not given)	none | PPC1 cytotox inactive
N#CC(C#N)=Cc1ccccc1OCc1ccccc1	none (no result: FLuc stim CS, TRAIL sens C8, PKD1 inh, FLuc inh counter)
O=[N+]([O-])c1cccc(COc2ccccc2CO)c1	none (no result: FLuc stim CS, Wee1 stabilizer, PPC-1+TRAIL kill, PKD1 inh, FLuc inh counter)
NS(=O)(=O)c1cccc(NC(=S)NCc2ccc3c(c2)OCO3)c1	none | PPC1 cytotox inactive
Cn1c(=O)c(-c2ccccc2[N+](=O)[O-])c(Cl)c2ccccc21	none (no result: FLuc stim CS, Wee1 stabilizer, PPC-1+TRAIL kill, PKD1 inh, FLuc inh counter)
O=C(c1ccco1)N1CCN(Cc2cn[nH]c2-c2cccc3ccccc23)CC1	none (no result: FLuc stim CS, PKD1 inh, FLuc inh counter)
Cc1cc(-c2cc(C(=O)O)c3ccccc3n2)c(C)s1	none
CCN(CC)c1ccc(NC(=O)c2ccco2)cc1	TRAIL sens C8 62.0, PPC-1+TRAIL kill 57.6, FLuc inh counter 83.2 | PPC1 cytotox 61.4
CC(=O)N1C(C(=O)O)Cc2c([nH]c3ccccc23)C1(C)C (stereo not given)	none (no result: FLuc stim CS, Wee1 stabilizer, PPC-1+TRAIL kill, PKD1 inh, FLuc inh counter)
O=C(/C=C/c1ccc(Cl)cc1)NC(=S)Nc1ccccc1C(=O)O	none (no result: FLuc stim CS, PKD1 inh, FLuc inh counter)
CCn1c(C)nc2cc(C(=O)N/N=C/c3ccccc3)ccc21	none
CCc1ccc2oc(-c3cccc(N)c3)nc2c1	TRAIL sens C8 82, FLuc inh counter 86 | PPC1 cytotox inactive
Cc1noc(C)c1COc1ccc(CC(=O)NCCc2ccccn2)cc1	none (no result: FLuc stim CS, Wee1 stabilizer, PPC-1+TRAIL kill, PKD1 inh, FLuc inh counter)
O=C(NC1CC1)c1ccc(-c2nc3ccccc3s2)s1	TRAIL sens C8 91.2, PPC-1+TRAIL kill 92.9, FLuc inh counter 95.9 | PPC1 cytotox 92.8
Cc1ccc(C)c(N(C)C(=O)CCS(=O)(=O)c2cccc3nonc23)c1	none (no result: FLuc stim CS, Wee1 stabilizer, PPC-1+TRAIL kill, PKD1 inh, FLuc inh counter)
CCC(C(=O)NCc1ccc(F)cc1)N(Cc1cccs1)C(=O)c1snc(C(N)=O)c1N (stereo not given)	none (no result: FLuc stim CS, Wee1 stabilizer, PPC-1+TRAIL kill, PKD1 inh, FLuc inh counter)
Cc1nc2cc(NC(=O)N3c4ccccc4CC3C)ccc2n1C (stereo not given)	TRAIL sens C8 65, PPC-1+TRAIL kill 68, FLuc inh counter 86 | PPC1 cytotox 63
CCc1ccc(C(=O)COC(=O)c2cccc(N3C(=O)c4c(C)nc5ccccc5c4C3=O)c2)cc1	TRAIL sens C8 73, PPC-1+TRAIL kill 72, FLuc inh counter 51 | PPC1 cytotox 72
Cc1cc(=O)[nH]c(SCC(=O)N2CCCCCC2)n1	none | PPC1 cytotox inactive
Fc1ccc(-c2ccc3c(c2)C2CC3CCN2)cc1 (stereo not given)	none (no result: FLuc stim CS, Wee1 stabilizer, PPC-1+TRAIL kill, PKD1 inh, FLuc inh counter)
COc1ccc(NC(=O)COc2ccc(N(C)S(=O)(=O)c3ccc(Cl)cc3)cc2)cc1OC	none (no result: FLuc stim CS, Wee1 stabilizer, PPC-1+TRAIL kill, PKD1 inh, FLuc inh counter)
COc1ccc(CCn2c(-c3ccccc3)nc3c(c(=O)c4ccccc4n3C)c2=O)cc1	none (no result: TRAIL sens C8)
Cc1ccc(NC2=C/C(=N\S(=O)(=O)c3cccs3)c3ccccc3C2=O)c(C)c1	TRAIL sens C8 96, PPC-1+TRAIL kill 52 | PPC1 cytotox 54
O=C(Nc1ccc2c(c1)OCO2)c1ccccn1	none (no result: FLuc stim CS, Wee1 stabilizer, PPC-1+TRAIL kill, PKD1 inh, FLuc inh counter)
CCc1ccn2cc(-c3ccc4c(c3)OCO4)nc2c1	TRAIL sens C8 92.0, PPC-1+TRAIL kill 92.5 (no result: FLuc stim CS, PKD1 inh, FLuc inh counter) | PPC1 cytotox 91.4
O=C(c1ccc(-c2nc3ccccc3s2)s1)N1CCOCC1	PPC-1+TRAIL kill 88.1, FLuc inh counter 96.0 (no result: TRAIL sens C8) | PPC1 cytotox 88.1
O=Cc1cc(-c2ccccc2)[nH]c1-c1ccccc1	none (no result: FLuc stim CS, Wee1 stabilizer, PPC-1+TRAIL kill, PKD1 inh, FLuc inh counter)
CC(C)CCN1CCN(Cc2ccc(N3CCNC3=O)cc2)CC1CCO (stereo not given)	none
Cc1ccc(N=C/C(C(=O)C(F)(F)F)=C(\O)c2cccs2)cc1	TRAIL sens C8 60.9 | PPC1 cytotox inactive
CCn1c(C(=O)N2CCc3ccccc3C2)cc2oc3ccccc3c21	none | PPC1 cytotox inactive
Cc1cc(=O)n2nc(N3CCCC(C(=O)NCc4ccccc4)C3)sc2n1 (stereo not given)	none (no result: FLuc stim CS, Wee1 stabilizer, PPC-1+TRAIL kill, PKD1 inh, FLuc inh counter)
Cc1ccc(S(=O)(=O)Nc2cccc3ncccc23)s1	none | PPC1 cytotox inactive
Cc1[nH]n(-c2ccccc2)c(=O)c1C(C[N+](=O)[O-])c1ccc(Br)cc1 (stereo not given)	none | PPC1 cytotox inactive
CN(c1ccc(OCC(=O)OCC(=O)Nc2ccc(OC(F)F)cc2)cc1)S(=O)(=O)c1cccs1	none (no result: FLuc stim CS, Wee1 stabilizer, PPC-1+TRAIL kill, PKD1 inh, FLuc inh counter)
CCOc1cc(S(=O)(=O)NCc2ccccc2)ccc1F	none | PPC1 cytotox inactive
Cc1nc2ccc(-c3nc4ccccc4[nH]3)cc2[nH]1	FLuc inh counter 77 | PPC1 cytotox inactive
O=S(=O)(Nc1cccc(-c2cn3c(n2)SCC3)c1)c1ccccc1	none (no result: FLuc stim CS, Wee1 stabilizer, PPC-1+TRAIL kill, PKD1 inh, FLuc inh counter)
O=C(NC1=NCCS1)c1ccccc1	none (no result: FLuc stim CS, Wee1 stabilizer, PPC-1+TRAIL kill, PKD1 inh, FLuc inh counter)
O=[N+]([O-])c1ccc(N/N=C/c2ccc(O)c(O)c2O)c(S(=O)(=O)N2CCOCC2)c1	none | PPC1 cytotox inactive
Cc1csc(NC(=O)c2cc3c(s2)CCC3)n1	TRAIL sens C8 84, PPC-1+TRAIL kill 51, FLuc inh counter 79 | PPC1 cytotox inactive
Cc1cccc(-c2cc(N)n(-c3ccccc3)n2)c1	FLuc inh counter 72 | PPC1 cytotox inactive
O=C(COC(=O)c1cc(S(=O)(=O)N2CCCC2)ccc1O)Nc1ccc(F)cc1F	none (no result: FLuc stim CS, Wee1 stabilizer, PPC-1+TRAIL kill, PKD1 inh, FLuc inh counter)
